Data reported in ChEMBL document CHEMBL1121364, “Nucleoside conjugates as potential antitumor agents. 3. Synthesis and antitumor activity of 1-(beta-D-arabinofuranosyl)cytosine conjugates of corticosteroids” (1980).

How the values were obtained:
[1] = test system: L1210; assay: Antitumor activity in the mice with intraperitoneal implanted L1210 lymphoid leukemia at the dose of 17.7 and 27.7 mg/kg/day x 5 was determined as mean survival of treated group compared to untreated; 10.5/9.5; type: functional, Mus musculus
Procedure, shortened: (§1)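 C3D2F1/J female mice (C3H/HeJ female × DBA/2J male), groups of six to eight, average weight 25 g. Inoculated ip with 1 × 10^6 L1210 ascites cells taken from DBA/2Ha donor mice bearing 3-5 day old tumors. Compounds were dissolved in 0.154 N NaOH, neutralized with 0.154 N HCl (final 0.9% NaCl), and given ip daily for 5 days from 24 h post-implant. Median survival T/C; ILS = (T/C − 1) × 100; 30-day survivors counted.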

[2] = test system: L1210; assay: Antitumor activity in mice with intraperitoneal implanted L1210 lymphoid leukemia at the dose 9.2 and 14.5 mg/kg/day x 5 was determined as weight change (g/mouse) on 8th day; type: functional
Procedure, shortened: (§2)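 Female C3D2F1/J mice (C3H/HeJ × DBA/2J), groups of six to eight, average weight 25 g. Each mouse got 1 × 10^6 L1210 ascites cells ip, taken from DBA/2Ha donor mice bearing 3-5 day tumors. Compound was dissolved in 0.154 N NaOH and neutralized with 0.154 N HCl (final 0.9% NaCl). Dosed ip daily ×5, starting 24 h after implant. Recorded body weight change on day 8, survival range, median survival and 30-day survivors. ILS = (T/C − 1) × 100.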

[3] = test system: L1210; assay: Antitumor activity in mice with intraperitoneal implanted L1210 lymphoid leukemia at the dose 17.7 and 27.7 mg/kg/day x 5 was determined as weight change (g/mouse) on 8th day; type: functional; procedure, shortened: as §2
[4] = test system: L1210; assay: Antitumor activity in the mice with intraperitoneal implanted L1210 lymphoid leukemia at the dose of 9.2 and 14.5 mg/kg/day x 5 was determined as mean survival of treated group compared to untreated; 12/11; type: functional, Mus musculus
[5] = test system: L1210; assay: Antitumor activity in the mice with intraperitoneal implanted L1210 lymphoid leukemia at the dose 17.7 and 27.7 mg/kg/day x 5 was determined and number of animals survived on 30 th day were reported; 0/8; type: functional, Mus musculus; procedure, shortened: as §2
[6] = test system: L1210; assay: Antitumor activity in the mice with intraperitoneal implanted L1210 lymphoid leukemia at the dose 9.2 and 14.5 mg/kg/day x 5 was determined as percentage increase in the life span as compared with control tumor bearers; type: functional, Mus musculus; procedure, shortened: as §1
[7] = test system: L1210; assay: Antitumor activity in the mice with intraperitoneal implanted L1210 lymphoid leukemia at the dose 17.7 and 27.7 mg/kg/day x 5 was determined as Survival time in days; Range is 7-17 days; type: functional, Mus musculus; procedure, shortened: as §2
[8] = test system: L1210; assay: Antitumor activity in the mice with intraperitoneal implanted L1210 lymphoid leukemia at the dose 9.2 and 14.5 mg/kg/day x 5 was determined as Survival time in days; Range is 12-16 days; type: functional, Mus musculus; procedure, shortened: as §1
[9] = test system: L1210; assay: Antitumor activity in the mice with intraperitoneal implanted L1210 lymphoid leukemia at the dose 17.7 and 27.7 mg/kg/day x 5 was determined as percentage increase in the life span as compared with control tumor bearers; type: functional, Mus musculus; procedure, shortened: as §2
[10] = test system: L1210; assay: Antitumor activity in the mice with intraperitoneal implanted L1210 lymphoid leukemia at the dose 9.2 and 14.5 mg/kg/day x 5 was determined and number of animals survived on 30 th day were reported; 0/6; type: functional, Mus musculus; procedure, shortened: as §1
[11] = test system: L1210; assay: Antitumor activity in the mice with intraperitoneal implanted L1210 lymphoid leukemia at the dose of 75 mg/kg/day x 5 was determined as mean survival of treated group compared to untreated; 18/9.5; type: functional, Mus musculus
[12] = test system: L1210; assay: Antitumor activity in the mice with intraperitoneal implanted L1210 lymphoid leukemia at the dose of 50 mg/kg/day x 5 was determined as mean survival of treated group compared to untreated; 20.5/8; type: functional, Mus musculus
[13] = test system: L1210; assay: Antitumor activity in mice with intraperitoneal implanted L1210 lymphoid leukemia at the dose 75 mg/kg/day x 5 was determined as weight change (g/mouse) on 8th day; type: functional
Procedure, shortened: (§3)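 C3D2F1/J female mice (C3H/HeJ × DBA/2J), groups of six to eight, average 25 g, inoculated ip with 1 × 10^6 L1210 ascites cells taken from DBA/2Ha donor mice carrying 3-5 day tumors. Compound dissolved in 0.154 N NaOH, then neutralized with 0.154 N HCl to give 0.9% NaCl. Given ip daily for 5 consecutive days starting 24 h after implantation. Body weight change per mouse recorded on day 8.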

[14] = test system: L1210; assay: In Vitro evaluation for the antiproliferative activity by observing the growth inhibition of L1210 lymphoid leukemia cells in culture at 72 hour; type: functional, Mus musculus
Procedure, shortened: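 Growth of L1210 lymphoid leukemia cells in culture measured by Trypan blue exclusion of viable cells after 72 h of drug exposure. ED50 is the concentration giving 50% growth inhibition. In some runs the compound was first preincubated in medium at 37 °C for 24 or 48 h before the assay.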

[15] = test system: L1210; assay: Antitumor activity in mice with intraperitoneal implanted L1210 lymphoid leukemia at the dose 25 mg/kg/day x 5 was determined as weight change (g/mouse) on 8th day; type: functional; procedure, shortened: as §3
[16] = test system: L1210; assay: Antitumor activity in mice with intraperitoneal implanted L1210 lymphoid leukemia at the dose 50 mg/kg/day x 5 was determined as weight change (g/mouse) on 8th day; type: functional; procedure, shortened: as §3
[17] = test system: L1210; assay: Antitumor activity in the mice with intraperitoneal implanted L1210 lymphoid leukemia at the dose 25 mg/kg/day x 5 was determined and number of animals survived on 30 th day were reported; 1/8; type: functional, Mus musculus; procedure, shortened: as §2
[18] = test system: L1210; assay: Antitumor activity in the mice with intraperitoneal implanted L1210 lymphoid leukemia at the dose 50 mg/kg/day x 5 was determined as Survival time in days; Range is 14-24 days; type: functional, Mus musculus; procedure, shortened: as §2
[19] = test system: L1210; assay: Antitumor activity in the mice with intraperitoneal implanted L1210 lymphoid leukemia at the dose 50 mg/kg/day x 5 was determined and number of animals survived on 30 th day were reported; 0/8; type: functional, Mus musculus; procedure, shortened: as §2
[20] = test system: L1210; assay: Antitumor activity in the mice with intraperitoneal implanted L1210 lymphoid leukemia at the dose 75 mg/kg/day x 5 was determined and number of animals survived on 30 th day were reported; 1/8; type: functional, Mus musculus; procedure, shortened: as §1
[21] = test system: L1210; assay: Antitumor activity in the mice with intraperitoneal implanted L1210 lymphoid leukemia at the dose 50 mg/kg/day x 5 was determined as percentage increase in the life span as compared with control tumor bearers; type: functional; details: Mus musculus, L1210, ip; procedure, shortened: as §1
[22] = test system: L1210; assay: Antitumor activity in the mice with intraperitoneal implanted L1210 lymphoid leukemia at the dose 75 mg/kg/day x 5 was determined as percentage increase in the life span as compared with control tumor bearers; type: functional; details: Mus musculus, L1210, ip; procedure, shortened: as §1
[23] = test system: L1210; assay: Antitumor activity in the mice with intraperitoneal implanted L1210 lymphoid leukemia at the dose 75 mg/kg/day x 5 was determined as Survival time in days; Range is 15-37 days; type: functional, Mus musculus; procedure, shortened: as §1
[24] = test system: L1210; assay: Antitumor activity in the mice with intraperitoneal implanted L1210 lymphoid leukemia at the dose 25 mg/kg/day x 5 was determined as Survival time in days; Range is 13- >45 days; type: functional, Mus musculus; procedure, shortened: as §2
[25] = test system: L1210; assay: Antitumor activity in the mice with intraperitoneal implanted L1210 lymphoid leukemia at the dose 25 mg/kg/day x 5 was determined as percentage increase in the life span as compared with control tumor bearers; type: functional; details: Mus musculus, L1210, ip; procedure, shortened: as §2
[26] = test system: L1210; assay: Antitumor activity in the mice with intraperitoneal implanted L1210 lymphoid leukemia at the dose of 25 mg/kg/day x 5 was determined as mean survival of treated group compared to untreated; 17.5/9.5; type: functional, Mus musculus; procedure, shortened: as §1

Question: `C[C@]12CCC(=O)C=C1CC[C@H]1[C@@H]3CC[C@](O)(C(=O)CO)[C@@]3(C)C[C@H](O)[C@@]12F.Nc1ccn([C@@H]2O[C@H](CO)[C@@H](O)[C@@H]2O)c(=O)n1` was tested. Which T/C [1] did it give?
Answer: Its T/C is 10.5.

Question: And the Weight change [2]?
Answer: Its Weight change is -4.47 g mouse-1.

Question: And the Weight change [3]?
Answer: Its Weight change is -3.48 g mouse-1.

Question: And the T/C [4]?
Answer: Its T/C is 12.

Question: What about the Survivors [5] of the same compound?
Answer: The Survivors was 0.

Question: And the ILS [6]?
Answer: Its ILS is 9%.

Question: What about the Survival time [7] of the same compound?
Answer: The Survival time was 7 days.

Question: And the Survival time [8]?
Answer: Its Survival time is 12 days.

Question: What about the ILS [9] of the same compound?
Answer: Its ILS is 11%.

Question: And the Survivors [10]?
Answer: Its Survivors is 0.

Question: What does the source list for `C[C@H]1C[C@@H]2[C@H]([C@@H](O)C[C@@]3(C)[C@H]2CC[C@]3(O)C(=O)COP(=O)(O)OC[C@H]2O[C@@H](n3ccc(N)nc3=O)[C@@H](O)[C@@H]2O)[C@@]2(C)C=CC(=O)C=C12`?
Answer: T/C [11]: 18; T/C [12]: 20.5; Weight change [13]: -1.07 g mouse-1; ED 50 [14]: 450 nM; Weight change [15]: 2 g mouse-1; Weight change [16]: -1.08 g mouse-1; Survivors [17]: 1; Survival time [18]: 14 days; Survivors [19]: 0; Survivors [20]: 1; ILS at 50 mg/kg/day [21]: 156%; ILS at 75 mg/kg/day [22]: 90%; Survival time [23]: 15 days; Survival time [24]: 13 days; ILS at 25 mg/kg/day [25]: 84%; T/C [26]: 17.5
